Source: ChEMBL document CHEMBL1145930, “Synthesis and evaluation of nitroheterocyclic carbamate prodrugs for use with nitroreductase-mediated gene-directed enzyme prodrug therapy” (J Med Chem, 2003)
Values after ≈ are worked out from the molar mass of the structure shown.

Columns and labels:
[1] = tested on: EMT6; assay: Inhibitory activity against EMT6 murine cell line; type: functional, cell-based; conditions: Mus musculus
In short: (§1)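 Aerobic growth inhibition of log-phase cells (parental NTR-negative lines). Cultures seeded 24 h before an 18 h drug exposure; cell density read 4–5 days later by sulforhodamine B staining. IC50 is the concentration giving 50% growth inhibition versus same-plate controls. Mean ± SEM of up to five independent experiments.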

[2] = tested on: SK-OV-3; assay: Inhibitory activity was determined against SKOV3 cell line in human; type: functional, cell-based; in short: as §1
[3] = tested on: V79; assay: Inhibitory activity was determined against V79 cell line in chinese hamster; type: functional, cell-based; conditions: Cricetulus griseus; in short: as §1
[4] = tested on: WiDr; assay: Inhibitory activity was determined against WiDr cell line in human; type: functional, cell-based; in short: as §1
[5] = tested on: SK-OV-3; assay: Ratio between SKOV3 and SKOV3-NTR neo was determined; type: functional, Homo sapiens
In short: (§2)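 Parental and stably NTR-transfected cells were tested in parallel by aerobic SRB growth inhibition (18 h exposure, readout 4–5 days later). The ratio is IC50(NTR-ve)/IC50(NTR+ve), calculated within each experiment. Selection drug was kept during passage but omitted during experiments: puromycin 15 µM for V79, 5 µM for EMT6; G418 300 µg/mL for SKOV3/WiDr.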

[6] = tested on: V79; assay: Ratio between V79 and V79-NTRpuro was determined; type: functional, Cricetulus griseus; in short: as §2
[7] = tested on: WiDr; assay: Ratio between WiDr and WiDr-NTRneo was determined; type: functional, Homo sapiens; in short: as §2
[8] = tested on: EMT6; assay: Ratio between EMT6 and EMT6-NTRpuro was determined; type: functional, Mus musculus; in short: as §2
[9] = Solubility in alpha-MEM culture medium; type: physicochemical
In short: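 Solubility measured in α-MEM culture medium with 5% fetal calf serum, by HPLC analysis of the supernatant of a saturated solution.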

[10] = tested on: Mus musculus; assay: In vivo maximum tolerance dose in C3H mice by ip administration; type: functional
In short: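 Male C3H mice (ca. 25 g), groups of six, given single ip doses in 10^(1/8)-fold increments. Vehicle DMSO at 1 μL/g for most compounds; CB1954 given in 10% DMA/40% PEG400/50% water at 10 μL/g. Animals observed daily for 60 days; any losing >15% body weight or becoming moribund were terminated.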

[11] = tested on: EMT6; assay: Inhibitory activity against EMT6 (mouse mammary carcinoma) murine cell line; type: functional, cell-based; in short: as §1
[12] = tested on: SK-OV-3; assay: Inhibitory activity against SKOV3 (human ovarian carcinoma) cell line in human; type: functional, cell-based; in short: as §1

Row | Structure (SMILES) | IC50 [1] [µM] | IC50 [2] [µM] | IC50 [3] [µM] | IC50 [4] [µM] | Ratio [5] | Ratio [6] | Ratio [7] | Ratio [8] | solubility [9] [µM] | MTD [10] [µM] | IC50 [11] [µM] | IC50 [12] [µM]
1 | CCOC(=O)c1cc(COC(=O)Nc2cc3c(c4ccccc24)C(C(=O)c2cc4cc(OC)c(OC)c(OC)c4[nH]2)CN3CCl)c([N+](=O)[O-])n1C (centres undefined) | 28 | 97 | 24 | 94 | 9.6 | 2 | 13 | 12 |  |  |  | 
2 | COc1cc2cc(C(=O)C3CN(CCl)c4cc(NC(=O)OCc5ccn(C)c5[N+](=O)[O-])c5ccccc5c43)[nH]c2c(OC)c1OC (centres undefined) | 64 | 116 | 62 | 219 | 0.5 | 1.5 | 1.8 | 1.3 | 18 (≈ 11.7 µg/mL) |  |  | 
3 | COc1cc2cc(C(=O)C3CN(CCl)c4cc(NC(=O)OCc5cnc([N+](=O)[O-])n5C)c5ccccc5c43)[nH]c2c(OC)c1OC (centres undefined) | 19.6 | 75 | 24 | 75 | 21 | 14.7 | 40 | 62 | 17 (≈ 11 µg/mL) | >1000 |  | 
4 | COc1cc2cc(C(=O)C3CN(CCl)c4cc(NC(=O)OCc5ccc([N+](=O)[O-])n5C)c5ccccc5c43)[nH]c2c(OC)c1OC (centres undefined) | 49 | 265 | 53 | 182 | 1.3 | 1 | 2.5 | 1.2 | 9 (≈ 5.83 µg/mL) |  |  | 
5 | COc1cc2cc(C(=O)C3CN(CCl)c4cc(NC(=O)OCc5ncc([N+](=O)[O-])n5CCO)c5ccccc5c43)[nH]c2c(OC)c1OC (centres undefined) | 129 | 378 | 94 | 427 | 26 | 1.2 | 12.4 | 11 | 20 (≈ 13.6 µg/mL) |  |  | 
6 | NC(=O)c1cc(N(CCBr)CCBr)c([N+](=O)[O-])cc1[N+](=O)[O-] | 54 | 58 |  |  | 211 | 302 | 174 | 1380 | 40 (≈ 17.6 µg/mL) |  |  | 
7 | COc1cc2cc(C(=O)C3CN(CCl)c4cc(NC(=O)OCc5cnn(C)c5[N+](=O)[O-])c5ccccc5c43)[nH]c2c(OC)c1OC (centres undefined) | 39 | 0.032 | 41 | 0.0113 | 30.3 | 37 | 13.5 | 87 | 8 (≈ 5.19 µg/mL) |  |  | 
8 | COc1cc2cc(C(=O)C3CN(CCl)c4cc(NC(=O)OCc5ccc([N+](=O)[O-])o5)c5ccccc5c43)[nH]c2c(OC)c1OC (centres undefined) | 18 | 76 | 20 | 89 | 1.2 | 1.1 | 1.9 | 1.2 | 11 (≈ 6.99 µg/mL) |  |  | 
9 | COc1cc2cc(C(=O)C3CN(CCl)c4cc(NC(=O)OCc5ccc([N+](=O)[O-])s5)c5ccccc5c43)[nH]c2c(OC)c1OC (centres undefined) | 0.0043 | 0.0106 | 0.0035 | 0.018 | 7 | 3.1 | 13.5 | 16 | 4 (≈ 2.6 µg/mL) |  |  | 
10 | COc1cc2cc(C(=O)C3CN(CCl)c4cc(NC(=O)OCc5ncn(C)c5[N+](=O)[O-])c5ccccc5c43)[nH]c2c(OC)c1OC (centres undefined) | 63 | 61 | 44 | 0.024 | 5.6 | 1.4 | 3.4 | 6.5 | 5.5 (≈ 3.57 µg/mL) |  |  | 
11 | CCOC(=O)c1cc([N+](=O)[O-])c(COC(=O)Nc2cc3c(c4ccccc24)C(C(=O)c2cc4cc(OC)c(OC)c(OC)c4[nH]2)CN3CCl)n1C (centres undefined) |  | 98 | 52 | 223 | 0.8 | 1.8 | 1.3 |  | 21 (≈ 15.1 µg/mL) |  |  | 
12 | COc1cc2cc(C(=O)C3CN(CCl)c4cc(NC(=O)OCc5ncc([N+](=O)[O-])n5C)c5ccccc5c43)[nH]c2c(OC)c1OC (centres undefined) | 78 | 146 | 68 | 230 | 50 | 10 | 100 | 71 | 8 (≈ 5.19 µg/mL) | >1000 |  | 
13 | COc1cc2cc(C(=O)C3CN(CCl)c4cc(NC(=O)OCc5c([N+](=O)[O-])ccn5C)c5ccccc5c43)[nH]c2c(OC)c1OC (centres undefined) | 15 | 0.025 | 0.006 | 0.028 | 0.7 | 0.9 | 1.4 | 1.5 | 8.4 (≈ 5.44 µg/mL) |  |  | 
14 | COc1cc2cc(C(=O)C3CN(CCl)c4cc(NC(=O)OCc5c([N+](=O)[O-])ncn5C)c5ccccc5c43)[nH]c2c(OC)c1OC (centres undefined) | 73 | 185 | 55 | 201 | 4.8 | 1.2 | 2.8 | 2.1 | 13 (≈ 8.44 µg/mL) |  |  | 
15 | COc1cc2cc(C(=O)N3CC(CCl)c4c3cc(N)c3ccccc43)[nH]c2c(OC)c1OC (centres undefined) | 0.00037 | 0.0011 | 0.00033 | 0.0016 | 0.55 | 0.9 | 0.9 | 2 | 197 (≈ 91.8 µg/mL) |  |  | 
16 | NC(=O)c1cc(N2CC2)c([N+](=O)[O-])cc1[N+](=O)[O-] [TRETAZICAR] |  |  |  |  | 317 | 2090 | 51 | 930 | 1600 (≈ 403 µg/mL) |  | 71 | 174
